# Values joined by “and” are separate entries in the source; they are usually repeats but may differ in a detail not shown here. Equal entries are not always repeated.
# System: U2OS
# Assay: Multiplex assay against U2OS
# Assay type: toxicity, cell-based
# Conditions: human, number of replicates 2
# In short: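 Four dyes were applied at seeding to live cells: Hoechst33342, BioTracker Green Microtubule Cytoskeleton Dye, MitoTracker Red and Annexin V Alexa Fluor 680. Imaging after compound addition used a CQ1 microscope at 37°C and 5% CO2. CellPathfinder machine-learning gating then sorted cells into Hoechst high-intensity objects or normal cells, normal cells into healthy, pyknosed or fragmented nuclei, and pyknosed cells into mitotic or apoptotic, with tubulin, mitochondrial-mass and membrane-permeability phenotypes given as per cents of healthy-nucleus cells.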
# [1] = 12 h, 1 µM, compound concentration 1 uM
# [2] = 12 h, 10 µM, compound concentration 10 uM
# [3] = 24 h, 1 µM, compound concentration 1 uM
# [4] = 24 h, 10 µM, compound concentration 10 uM
# [5] = 48 h, 1 µM, compound concentration 1 uM
# [6] = 48 h, 10 µM, compound concentration 10 uM
smiles,measurement,setting,value
O=C(NCc1ccc(F)cc1)N1CCN2C(=O)OC(c3ccccc3)(c3ccccc3)C2C1 (stereo unspecified),Population Apoptotic (%),[1],80% and 46%
same,Population Fragmented Nuclei (%),[1],11% and 2%
same,Population Healthy Nuclei (%),[1],69% and 86%
same,Population Hoechst High Intensity Objects (%),[1],3% and 0%
same,Population Membrane Permeable-Phenotype (%),[1],0% and 3%
same,Population Mitochondria Different-Phenotype (%),[1],0% and 1%
same,Population Mitotic Cells (%),[1],20% and 53%
same,Population Normal (%),[1],96% and 100%
same,Population Pyknosed Nuclei (%),[1],19% and 10%
same,Population Tubulin-Different-Phenotype (%),[1],61% and 62%
same,Population Apoptotic (%),[2],62% and 43%
same,Population Fragmented Nuclei (%),[2],7% and 4%
same,Population Healthy Nuclei (%),[2],71% and 86%
same,Population Hoechst High Intensity Objects (%),[2],0%
same,Population Membrane Permeable-Phenotype (%),[2],22% and 24%
same,Population Mitochondria Different-Phenotype (%),[2],22% and 17%
same,Population Mitotic Cells (%),[2],37% and 56%
same,Population Normal (%),[2],100% and 99%
same,Population Pyknosed Nuclei (%),[2],21% and 9%
same,Population Tubulin-Different-Phenotype (%),[2],88% and 60%
same,Population Apoptotic (%),[3],47% and 81%
same,Population Fragmented Nuclei (%),[3],2% and 8%
same,Population Healthy Nuclei (%),[3],88% and 58%
same,Population Hoechst High Intensity Objects (%),[3],0% and 2%
same,Population Membrane Permeable-Phenotype (%),[3],2% and 5%
same,Population Mitochondria Different-Phenotype (%),[3],0%
same,Population Mitotic Cells (%),[3],52% and 18%
same,Population Normal (%),[3],100% and 97%
same,Population Tubulin-Different-Phenotype (%),[3],72% and 45%
same,Population Apoptotic (%),[4],75% and 72%
same,Population Fragmented Nuclei (%),[4],2% and 6%
same,Population Healthy Nuclei (%),[4],64% and 78%
same,Population Hoechst High Intensity Objects (%),[4],0%
same,Population Membrane Permeable-Phenotype (%),[4],37% and 16%
same,Population Mitochondria Different-Phenotype (%),[4],45% and 36%
same,Population Mitotic Cells (%),[4],25% and 28%
same,Population Normal (%),[4],100%
same,Population Pyknosed Nuclei (%),[4],32% and 15%
same,Population Tubulin-Different-Phenotype (%),[4],83% and 53%
same,Population Apoptotic (%),[5],37% and 90%
same,Population Healthy Nuclei (%),[5],90% and 62%
same,Population Hoechst High Intensity Objects (%),[5],0% and 1%
same,Population Membrane Permeable-Phenotype (%),[5],1% and 9%
same,Population Mitochondria Different-Phenotype (%),[5],0%
same,Population Normal (%),[5],100% and 98%
same,Population Pyknosed Nuclei (%),[5],6% and 18%
same,Population Tubulin-Different-Phenotype (%),[5],86% and 48%
same,Population Apoptotic (%),[6],75% and 73%
same,Population Fragmented Nuclei (%),[6],7% and 5%
same,Population Healthy Nuclei (%),[6],57% and 75%
same,Population Hoechst High Intensity Objects (%),[6],0%
same,Population Membrane Permeable-Phenotype (%),[6],12% and 20%
same,Population Mitochondria Different-Phenotype (%),[6],37% and 19%
same,Population Mitotic Cells (%),[6],25% and 26%
same,Population Normal (%),[6],100%
same,Population Pyknosed Nuclei (%),[6],35% and 18%
same,Population Tubulin-Different-Phenotype (%),[6],68% and 42%
Cn1cc(-n2cnc3c(NCc4nc5cc(Cl)c(Cl)cc5[nH]4)nc(N4CCOCC4)nc32)cn1,Population Apoptotic (%),[1],41% and 88%
same,Population Healthy Nuclei (%),[1],36% and 71%
same,Population Hoechst High Intensity Objects (%),[1],0%
same,Population Membrane Permeable-Phenotype (%),[1],5% and 7%
same,Population Mitochondria Different-Phenotype (%),[1],0% and 8%
same,Population Normal (%),[1],100%
same,Population Pyknosed Nuclei (%),[1],36% and 24%
same,Population Tubulin-Different-Phenotype (%),[1],58% and 50%
same,Population Apoptotic (%),[2],62% and 75%
same,Population Hoechst High Intensity Objects (%),[2],0%
same,Population Membrane Permeable-Phenotype (%),[2],33% and 23%
same,Population Mitochondria Different-Phenotype (%),[2],16% and 37%
same,Population Mitotic Cells (%),[2],37% and 24%
same,Population Normal (%),[2],100%
same,Population Pyknosed Nuclei (%),[2],39% and 28%
same,Population Tubulin-Different-Phenotype (%),[2],66% and 73%
same,Population Apoptotic (%),[3],96% and 80%
same,Population Fragmented Nuclei (%),[3],9% and 21%
same,Population Healthy Nuclei (%),[3],11% and 13%
same,Population Hoechst High Intensity Objects (%),[3],1% and 7%
same,Population Membrane Permeable-Phenotype (%),[3],18% and 0%
same,Population Normal (%),[3],98% and 92%
same,Population Pyknosed Nuclei (%),[3],79% and 65%
same,Population Tubulin-Different-Phenotype (%),[3],50% and 80%
same,Population Apoptotic (%),[4],94% and 95%
same,Population Hoechst High Intensity Objects (%),[4],1% and 0%
same,Population Mitotic Cells (%),[4],5% and 4%
same,Population Normal (%),[4],98% and 100%
same,Population Pyknosed Nuclei (%),[4],64% and 61%
same,Population Tubulin-Different-Phenotype (%),[4],89% and 33%
same,Population Apoptotic (%),[5],100% and 86%
same,Population Fragmented Nuclei (%),[5],10% and 16%
same,Population Healthy Nuclei (%),[5],4% and 0%
same,Population Hoechst High Intensity Objects (%),[5],2% and 7%
same,Population Mitotic Cells (%),[5],0% and 13%
same,Population Normal (%),[5],97% and 92%
same,Population Pyknosed Nuclei (%),[5],85% and 83%
same,Population Apoptotic (%),[6],94% and 92%
same,Population Healthy Nuclei (%),[6],10% and 5%
same,Population Hoechst High Intensity Objects (%),[6],0% and 1%
same,Population Membrane Permeable-Phenotype (%),[6],100% and 57%
same,Population Mitochondria Different-Phenotype (%),[6],100% and 57%
same,Population Mitotic Cells (%),[6],5% and 7%
same,Population Normal (%),[6],100% and 98%
same,Population Pyknosed Nuclei (%),[6],44% and 85%
same,Population Tubulin-Different-Phenotype (%),[6],100% and 85%
CS(=O)(=O)c1ccc(C(=O)Nc2cccc(COc3ccc(Br)cc3CN3CC[C@@H](O)C3)c2)c(Cl)c1.O=CO,Population Apoptotic (%),[1],60% and 71%
same,Population Healthy Nuclei (%),[1],80%
same,Population Hoechst High Intensity Objects (%),[1],0%
same,Population Mitotic Cells (%),[1],40% and 28%
same,Population Normal (%),[1],100%
same,Population Pyknosed Nuclei (%),[1],9%
same,Population Apoptotic (%),[2],55% and 54%
same,Population Healthy Nuclei (%),[2],65% and 80%
same,Population Hoechst High Intensity Objects (%),[2],0%
same,Population Mitotic Cells (%),[2],44% and 45%
same,Population Normal (%),[2],100%
same,Population Pyknosed Nuclei (%),[2],20% and 15%
same,Population Apoptotic (%),[3],54% and 59%
same,Population Healthy Nuclei (%),[3],59% and 86%
same,Population Hoechst High Intensity Objects (%),[3],0%
same,Population Mitotic Cells (%),[3],45% and 40%
same,Population Normal (%),[3],100%
same,Population Apoptotic (%),[4],60% and 72%
same,Population Healthy Nuclei (%),[4],59% and 65%
same,Population Hoechst High Intensity Objects (%),[4],0%
same,Population Mitotic Cells (%),[4],40% and 27%
same,Population Normal (%),[4],100%
same,Population Pyknosed Nuclei (%),[4],31%
same,Population Apoptotic (%),[5],60% and 87%
same,Population Healthy Nuclei (%),[5],64% and 82%
same,Population Hoechst High Intensity Objects (%),[5],0%
same,Population Normal (%),[5],100%
same,Population Pyknosed Nuclei (%),[5],15%
same,Population Apoptotic (%),[6],76% and 88%
same,Population Healthy Nuclei (%),[6],47% and 57%
same,Population Hoechst High Intensity Objects (%),[6],0% and 1%
same,Population Mitotic Cells (%),[6],23% and 11%
same,Population Normal (%),[6],100%
same,Population Pyknosed Nuclei (%),[6],33%
CS(=O)(=O)c1ccc(C(=O)Nc2cccc(COc3ccc(Br)cc3CN[C@H]3CCC[C@@H]3O)c2)c(Cl)c1.O=CO,Population Apoptotic (%),[1],50% and 70%
same,Population Healthy Nuclei (%),[1],78% and 79%
same,Population Hoechst High Intensity Objects (%),[1],0%
same,Population Normal (%),[1],100%
same,Population Apoptotic (%),[2],59% and 100%
same,Population Healthy Nuclei (%),[2],70% and 80%
same,Population Hoechst High Intensity Objects (%),[2],0%
same,Population Normal (%),[2],99% and 100%
same,Population Apoptotic (%),[3],87% and 73%
same,Population Healthy Nuclei (%),[3],71% and 82%
same,Population Hoechst High Intensity Objects (%),[3],0%
same,Population Normal (%),[3],100%
same,Population Apoptotic (%),[4],88% and 79%
same,Population Healthy Nuclei (%),[4],47% and 63%
same,Population Hoechst High Intensity Objects (%),[4],0%
same,Population Normal (%),[4],100% and 99%
same,Population Apoptotic (%),[5],44% and 86%
same,Population Healthy Nuclei (%),[5],80% and 83%
same,Population Hoechst High Intensity Objects (%),[5],0%
same,Population Normal (%),[5],100%
same,Population Apoptotic (%),[6],92%
same,Population Healthy Nuclei (%),[6],50% and 57%
same,Population Hoechst High Intensity Objects (%),[6],1% and 0%
same,Population Normal (%),[6],98% and 100%

# — ChEMBL document CHEMBL5303300, “EUbOPEN Chemogenomics Library - Multiplex” (2023)
